iPSC survival up – enhancers of human iPSC single-cell survival; survival enhancement, % at 20 µM; AID 602274; 0.044% of 360,000 active; hiPSC single-cell survival, ATPlite luminescence; 100% = ROCK inhibitor wells, 0% = DMSO; in the data active means survival enhancement above about 18%;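 further: cells exposed to compounds for 16 hours before the ATP read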
TAG inh – inhibitors of triacylglycerol accumulation. AID 651582. inhibition, % at 12.5 µM. 0.66% of 230,000 active. H9c2 cells, Nile Red lipid (TAG) fluorescence; cells loaded with 200 µM oleic acid;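 active means pattern-corrected inhibition of lipid staining of at least 50% with the nuclear-stain viability signal not falling by more than 50%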;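 further: 0% = DMSO wells and 100% = triacsin C control wells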
Rev-erbA mod – modulators of human Rev-erb alpha DNA binding; P20393; Rev-erbα–FITC-DNA binding, fluorescence polarization, 90 min; activity, % at 10 µM; 0.79% of 370,000 active;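 active means activity above about 14%, limit read from the data; passing the limit was not always enough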;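 further: 0% = DMSO wells with 35 nM protein and 100% = DMSO wells with 750 nM protein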
Target sequence (P20393 whole entry, looked up): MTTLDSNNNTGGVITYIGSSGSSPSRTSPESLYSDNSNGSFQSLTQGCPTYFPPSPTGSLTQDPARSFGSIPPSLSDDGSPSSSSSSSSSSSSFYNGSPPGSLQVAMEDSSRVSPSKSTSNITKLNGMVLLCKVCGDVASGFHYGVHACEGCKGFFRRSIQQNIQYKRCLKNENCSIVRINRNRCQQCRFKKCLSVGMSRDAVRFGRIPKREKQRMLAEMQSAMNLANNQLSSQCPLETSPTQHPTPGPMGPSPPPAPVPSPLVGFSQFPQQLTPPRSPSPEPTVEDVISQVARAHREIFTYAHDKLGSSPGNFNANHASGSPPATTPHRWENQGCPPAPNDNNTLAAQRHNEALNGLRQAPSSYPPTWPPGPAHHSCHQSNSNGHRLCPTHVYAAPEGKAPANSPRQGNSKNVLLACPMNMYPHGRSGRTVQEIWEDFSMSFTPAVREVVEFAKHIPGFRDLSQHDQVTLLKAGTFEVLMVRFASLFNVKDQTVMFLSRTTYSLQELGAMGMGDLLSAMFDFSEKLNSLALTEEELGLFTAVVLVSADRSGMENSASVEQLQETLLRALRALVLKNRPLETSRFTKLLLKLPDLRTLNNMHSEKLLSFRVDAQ
T cruzi repl – T. cruzi replication inhibition; inhibition, % (no concentration beside the values); 1.4% of 300,000 active; T. cruzi beta-gal in NIH3T3, luminescence, 90 h;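 active means mean inhibition across valid replicates above about 55%, limit read from the data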;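 further: signal also drops with host cell toxicity which is not excluded here; 0% = plate median of DMSO wells and 100% = zero luminescence signal; higher percent means less beta-gal luminescence so fewer parasites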
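System: NIH/3T3 fibroblasts plus reporter T. cruzi. Medium: DMEM plus 2% FBS. Probe or stimulus: 5000 reporter trypomastigotes per well. Compound: single 50 nL compound addition per well in DMSO. Incubation: co-culture of at least 90 h after 3 h attachment. Detection: GalScreen β-gal luminescence, detergent lysis, 60 min. Evaluation: parasite load inhibition, %.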
PG9 Ab binder – binds the HIV-1 gp120 antibody PG9; inhibition, % at 6.7 µM; TR-FRET gp120-PG9 antibody binding; 0.43% of 360,000 active; AID 624416; in the data active means inhibition above about 8.5%
MIN6 prolif – induces beta-cell replication in MIN6 cells. 0.29% of 330,000 active. MIN6 cells proliferation, ATPlite luminescence, 48 h; cells starved in 0.2% serum; 100% = growth in 10% serum. proliferation, % at 10 µM. AID 2380;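 active means compounds whose signal lies at least 3.5 SD above the mean of all wells on their plate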;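 further: 0% = DMSO-treated cells in low-serum medium and 100% = 10% serum control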
PG9 binder conf – PG9 antibody binding, confirmed | shares compounds with PG9 Ab binder | inhibition, % at 6.7 µM | TR-FRET PG9 antibody binding, biochemical | AID 651571 | 90% of 1,500 active; in the data active means inhibition above about 9%
PGV04 Ab binding – binds control antibody PGV04 in PG9 binder counter-screen | shares compounds with PG9 Ab binder | TR-FRET PGV04 antibody-gp120 binding, biochemical | inhibition, % at 6.7 µM | 95% of 1,500 active | AID 651604; in the data active means inhibition above about 9.5%
PG9 binder DR – small molecules binding HIV-1 gp120 antibody PG9; shares compounds with PG9 Ab binder; TR-FRET PG9 antibody-gp120 binding inhibition; 95 tested, under 10 active; IC50, µM; in the data active means IC50 below about 10 µM
PGV04 binding DR – PGV04 binding, dose response counter-screen | shares compounds with PG9 Ab binder | TR-FRET binding to control antibody PGV04 | IC50, µM | 20% of 95 active | AID 651937
PG126 DR counter – binds control antibody PG126 in PG9 counter-screen; shares compounds with PG9 Ab binder; TR-FRET binding to antibody PG126, counterscreen; IC50, µM; 20% of 95 active; AID 651939
NR1D1 mod conf – confirmation of modulators of human Rev-erb alpha DNA binding; shares compounds with Rev-erbA mod; Rev-erb alpha FITC-DNA binding, fluorescence polarization, 90 min; activation, % at 25 µM; 61% of 3,000 active;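 active means activation at or above a set limit, or at least 3 SD above the negative control mean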;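 further: 0% = 35 nM protein with DMSO and 100% = 750 nM protein high control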
RORg counter – counter-screen for Rev-erb alpha modulators: RORgamma DNA binding; shares compounds with Rev-erbA mod; IC50, µM; purified RORgamma protein-FITC-DNA binding, fluorescence polarization; AID 1259320; 8% of 910 active;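 active means Compounds whose fitted half-maximal concentration for disrupting protein-DNA binding is below 10 micromolar; the record names Rev-erb in its text, so the target is in doubt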
* marks the source's active call; other numbers are inactive results; i = inactive; ? = inconclusive; . = not tested or not shown. The list is not random: actives were taken first. Their share in the collection is about 2.9%. Unless noted, no stated cut-off is given here; in the data, active means IC50 below about 9 µM; inactive means the rest.

SMILES	iPSC survival up	TAG inh	Rev-erbA mod	T cruzi repl	PG9 Ab binder	MIN6 prolif	PG9 binder conf	PGV04 Ab binding	NR1D1 mod conf	RORg counter	others
COc1cc(C(=O)Nc2cc(Cl)ccc2-n2cncn2)ccc1OC(F)F	0.8	18.2	31.3*	-1.2	10.2*	2.2	22.7*	38.2*	16.0	.
Cc1nc(SCC(=O)Nc2ccc3c(c2)OCCO3)c2oc3ccccc3c2n1	-1.7	.	294.1*	15.2	33.2*	-0.6	37.6*	24.0*	301.9*	.	PG9 binder DR=i;PGV04 binding DR=i;PG126 DR counter=i
Cn1c(NC(=O)c2cccc(Cn3cc(Cl)cn3)c2)nc2ccccc21	0.0	.	25.1*	2.5	50.8*	-1.2	37.0*	53.3*	0.8	.
Cc1ccc(-c2nc3ncccc3o2)cc1NC(=O)c1cc2ccccc2o1	-1.6	33.8	18.9*	12.8	8.9*	-0.7	11.8*	34.7*	-0.2	.
CCc1ccc(NC(=O)CSc2nc3ncc(Br)cc3[nH]2)cc1	-0.1	.	58.8*	-0.1	10.7*	0.7	27.1*	38.4*	51.7*	i
Clc1ccc(CCNc2nc3ccccc3n3nnnc23)cc1	0.9	9.0	16.8	8.6	0.0	-2.6	.	.	.	.
CCOC(=O)c1cnc2c(c(C)nn2C)c1Oc1ccc(Cl)cc1	4.5	-0.1	8.8	-3.9	0.9	-0.9	.	.	.	.
C[C@@H](NC(=O)c1ncn2c1c(=O)[nH]c1ccc(Br)cc12)c1ccccc1	3.1	0.8	131.6*	.	18.3*	.	46.4*	53.8*	23.1*	.
CCCCC(=O)Nc1cccc(NC(=O)c2ccc(Br)o2)c1	2.3	.	-5.3	1.5	-0.9	0.4	.	.	.	.
N#Cc1c(N)nc(SCC(=O)NCc2ccc3c(c2)OCO3)c(C#N)c1-c1cccs1	-2.5	1.1	85.3*	-5.5	49.7*	0.7	23.4*	40.4*	53.7*	>40
O=c1[nH]c2cc3c(cc2cc1C(c1nnnn1C1CCCC1)N1CCCc2ccccc21)OCCO3 (stereo unspecified)	-0.3	.	1.2	.	-2.1	.	.	.	.	.
Cc1c(-c2ccc(Cl)cc2)oc(=O)c2c(N)n(-c3ccccc3)nc12	-0.4	-23.2	48.6*	-0.5	36.2*	-2.2	30.6*	39.5*	49.0*	>40
O=C(COC(=O)c1ccccc1NCc1ccco1)Nc1ccc2c(c1)OCO2	0.5	6.0	4.7	9.3	0.2	-3.5	.	.	.	.
Cc1ccc(-c2nc3ncccc3o2)cc1NC(=O)COc1ccccc1	-0.3	.	21.8*	11.2	9.1*	-2.0	12.6*	18.1*	9.3	.
CCOc1ccccc1-c1nc(-c2cc3ccc(C)cc3[nH]c2=O)no1	2.9	.	65.7*	31.0	17.5*	-0.6	13.2*	27.4*	44.3*	.
Cc1ccccc1CNc1ncnc2cc(Cl)ccc12	-0.4	.	238.9*	4.0	90.1*	0.5	90.5*	95.8*	189.5*	2.13*
CCOCCCNC(=O)Cn1nc(-c2ccccc2)ccc1=O	0.5	3.0	2.6	-3.2	-1.8	-2.2	.	.	.	.
CSc1nsc(/C=C/Nc2ccc(F)cc2F)c1C#N	-2.0	-0.4	.	10.2	.	0.6	.	.	.	.
COc1cc(OC)cc(-c2oc(=O)c3cc(OC)c(OC)cc3c2C#CCCO)c1	12.3	32.4	20.8*	.	24.7*	0.5	36.2*	42.0*	-11.4	.
O=C(CCCCn1c(=S)[nH]c2ccsc2c1=O)NCc1ccc2c(c1)OCO2	0.2	-16.6	20.0*	9.0	15.3*	-0.8	16.4*	28.1*	13.9	.
Cc1ccc(-c2noc(CSc3nnc(-c4ccncc4)n3-c3ccc(C)cc3)n2)cc1	9.4	.	7.4	?	1.3	-0.7	.	.	.	.
O=C(CSc1ncnc2c1oc1ccccc12)Nc1cccc(F)c1	-2.4	38.3	343.4*	11.5	68.6*	-1.4	67.2*	87.5*	321.8*	i
Cc1ccc(OCC(=O)Nc2ccc(S(=O)(=O)Nc3ccccn3)cc2)cc1C	1.5	-10.8	28.6*	-21.7	49.9*	-1.3	40.9*	45.2*	21.6*	.
Cc1noc(-c2ccc(C(F)(F)F)cc2)c1NC(=O)Nc1ccc(Cl)cc1	-0.3	0.9	4.7	-1.7	0.8	-3.3	.	.	.	.
O=P(O)(O)c1ccccc1OCCCCCOc1ccccc1P(=O)(O)O	2.7	.	-1.5	-11.0	-1.9	-2.6	.	.	.	.
SMILES	iPSC survival up	TAG inh	Rev-erbA mod	T cruzi repl	PG9 Ab binder	MIN6 prolif	PG9 binder conf	PGV04 Ab binding	NR1D1 mod conf	RORg counter	others
O=C(CSc1ccc2ccccc2n1)N/N=C/c1ccc(O)cc1	1.2	.	-1.1	-7.9	-2.7	-3.7	.	.	.	.
CC(C)C[C@@H]1CN(CCCC[C@H]2CNC(=O)C(=O)N2CCC2CCCCC2)C(=O)C(=O)N1CCc1ccc(O)cc1	0.6	.	0.7	.	-0.1	.	.	.	.	.
Cc1ccc(S(=O)(=O)N2CCN(C(=O)CN3CCOCC3)C2)cc1	-0.5	-14.9	1.7	-24.7	0.8	-3.0	.	.	.	.
COc1cc(NC(=O)c2ccc(-c3ccc(Br)cc3)o2)ccc1NC(=O)C(C)C	-3.0	20.7	36.9*	42.8	21.8*	-2.5	40.9*	29.8*	15.6	.
Nc1nc(NCc2ccco2)nc(Nc2ccccc2)c1[N+](=O)[O-]	0.4	-9.4	-0.8	-1.8	-0.7	0.8	.	.	.	.
CCn1c2ccccc2c2cc(NC(=O)COC(=O)c3ccccc3F)ccc21	2.9	.	25.1*	0.6	28.4*	0.0	33.2*	55.8*	22.9*	.
CC(=O)c1ccc(NC(=O)COC(=O)c2ccccc2N=Nc2ccc(N(C)C)cc2)cc1	-0.4	.	19.9	12.3	-1.4	0.0	.	.	.	.
COC(=O)c1ccc(NC(=O)c2ccc3nc(C)sc3c2)cc1	-0.5	-12.2	38.8*	-15.3	28.8*	-3.9	31.6*	49.1*	17.8*	.

Screening results from PubChem.
